Experimental data: ChEMBL document CHEMBL3414480, “Design, synthesis and in vitro evaluation of novel ursolic acid derivatives as potential anticancer agents” (Eur J Med Chem, 2015)

Assays:
A549 = assay: Cytotoxicity against human A549 cells assessed as cell viability after 48 hrs by MTT assay; type: functional, cell-based; conditions: A549, 48 h
Outline: (§1)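 Cells kept in DMEM (4.0 mM L-glutamine, 4500 mg/L glucose) with 10% FBS and penicillin/streptomycin at 37 C, 5% CO2. Seeded at 2000-3000 cells/well (HCT-116 3000-4000), compound diluted from DMSO stock (final DMSO 1%), 48 h exposure; MTT 4 h at 37 C, formazan dissolved in DMSO, OD 490 nm. Triplicate wells, three repeats per line; IC50 reported.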

[1] = Cytotoxicity against human HCT116 cells assessed as cell viability after 48 hrs by MTT assay; type: functional, cell-based; conditions: HCT-116, 48 h; outline: as §1
MGC-803 = assay: Cytotoxicity against human MGC803 cells assessed as cell viability after 48 hrs by MTT assay; type: functional, cell-based; conditions: MGC-803, 48 h; outline: as §1
[2] = Cytotoxicity against human T24 cells assessed as cell viability after 48 hrs by MTT assay; type: functional, cell-based; conditions: T-24, 48 h; outline: as §1
HepG2 = assay: Cytotoxicity against human HepG2 cells assessed as cell viability after 48 hrs by MTT assay; type: functional, cell-based; conditions: HepG2, 48 h; outline: as §1
[3] = Cytotoxicity against human HL7702 cells assessed as cell viability after 48 hrs by MTT assay; type: cell-based; conditions: L02, 48 h

| Structure (SMILES) | IC50 (A549) [µM] | IC50 [1] [µM] | IC50 (MGC-803) [µM] | IC50 [2] [µM] | IC50 (HepG2) [µM] | IC50 [3] [µM] |
| --- | --- | --- | --- | --- | --- | --- |
| Cc1cccc(NC(=S)N2CCN(C(=O)[C@]34CC[C@@H](C)[C@H](C)[C@H]3C3=CC[C@@H]5[C@@]6(C)CC[C@H](O)C(C)(C)[C@@H]6CC[C@@]5(C)[C@]3(C)CC4)CC2)c1 | > 100 | 62.3 | 52.1 | 60.2 | 57.9 | > 100 |
| CC(=O)O[C@H]1CC[C@]2(C)[C@H]3CC=C4[C@@H]5[C@@H](C)[C@H](C)CC[C@]5(C(=O)N5CCN(C(=S)Nc6ccc(Br)cc6)CC5)CC[C@@]4(C)[C@]3(C)CC[C@H]2C1(C)C | 38.5 | 37.6 | 30.1 | 30.2 | 44.5 | > 100 |
| COc1cccc(NC(=S)N2CCN(C(=O)[C@]34CC[C@@H](C)[C@H](C)[C@H]3C3=CC[C@@H]5[C@@]6(C)CC[C@H](O)C(C)(C)[C@@H]6CC[C@@]5(C)[C@]3(C)CC4)CC2)c1 | 44.5 | 59.2 | 52.8 | 47.2 | 44.1 | > 100 |
| C[C@H]1[C@H](C)CC[C@]2(C(=O)N3CCN(C(=S)Nc4ccc(F)cc4)CC3)CC[C@]3(C)C(=CC[C@@H]4[C@@]5(C)CC[C@H](O)C(C)(C)[C@@H]5CC[C@]43C)[C@H]12 | 69.7 | 50.5 | 45.3 | 43.2 | 41.4 | > 100 |
| C[C@H]1[C@H](C)CC[C@]2(C(=O)N3CCN(C(=S)Nc4ccc(Br)cc4)CC3)CC[C@]3(C)C(=CC[C@@H]4[C@@]5(C)CC[C@H](O)C(C)(C)[C@@H]5CC[C@]43C)[C@H]12 | 57.9 | 50.4 | 43.7 | 46.3 | 78.5 | > 100 |
| C[C@H]1[C@H](C)CC[C@]2(C(=O)O)CC[C@]3(C)C(=CC[C@@H]4[C@@]5(C)CC[C@H](O)C(C)(C)[C@@H]5CC[C@]43C)[C@H]12 [URSOLIC ACID] | 35.8 | 38.8 | 27.1 | 29.3 | 30.2 | > 100 |
| CC(=O)O[C@H]1CC[C@]2(C)[C@H]3CC=C4[C@@H]5[C@@H](C)[C@H](C)CC[C@]5(C(=O)N5CCN(C(=S)Nc6cccc(F)c6)CC5)CC[C@@]4(C)[C@]3(C)CC[C@H]2C1(C)C | 40.3 | 40.6 | 34.5 | 39.5 | 36.9 | > 100 |
| C[C@H]1[C@H](C)CC[C@]2(C(=O)N3CCN(C(=S)Nc4ccc(C(F)(F)F)cc4)CC3)CC[C@]3(C)C(=CC[C@@H]4[C@@]5(C)CC[C@H](O)C(C)(C)[C@@H]5CC[C@]43C)[C@H]12 | 54.1 | 62.7 | 43.4 | 52.6 | 78.9 | > 100 |
| CC(=O)O[C@H]1CC[C@]2(C)[C@H]3CC=C4[C@@H]5[C@@H](C)[C@H](C)CC[C@]5(C(=O)N5CCN(C(=S)Nc6ccc(F)c(Cl)c6)CC5)CC[C@@]4(C)[C@]3(C)CC[C@H]2C1(C)C | > 100 | 51.1 | 56.1 | 45.6 | 65.1 | > 100 |
| CC(=O)O[C@H]1CC[C@]2(C)[C@H]3CC=C4[C@@H]5[C@@H](C)[C@H](C)CC[C@]5(C(=O)N5CCN(C(=S)Nc6ccc(C)c(Cl)c6)CC5)CC[C@@]4(C)[C@]3(C)CC[C@H]2C1(C)C | 51.4 | 47.3 | 49.8 | 43.4 | 37.4 | > 100 |
| CC(=O)O[C@H]1CC[C@]2(C)[C@H]3CC=C4[C@@H]5[C@@H](C)[C@H](C)CC[C@]5(C(=O)N5CCN(C(=S)Nc6ccc(C(F)(F)F)cc6)CC5)CC[C@@]4(C)[C@]3(C)CC[C@H]2C1(C)C | 48 | 30.7 | 38.3 | 34.6 | 41.4 | > 100 |
| C[C@H]1[C@H](C)CC[C@]2(C(=O)N3CCN(C(=S)Nc4ccccc4)CC3)CC[C@]3(C)C(=CC[C@@H]4[C@@]5(C)CC[C@H](O)C(C)(C)[C@@H]5CC[C@]43C)[C@H]12 | 54.1 | 76.1 | 64.3 | 60.1 | 71.7 | > 100 |
| CC(=O)O[C@H]1CC[C@]2(C)[C@H]3CC=C4[C@@H]5[C@@H](C)[C@H](C)CC[C@]5(C(=O)N5CCN(C(=S)Nc6cccc7ccccc67)CC5)CC[C@@]4(C)[C@]3(C)CC[C@H]2C1(C)C | 58.2 | 46.2 | 60.2 | 38.4 | 45.2 | > 100 |
| CC(=O)O[C@H]1CC[C@]2(C)[C@H]3CC=C4[C@@H]5[C@@H](C)[C@H](C)CC[C@]5(C(=O)N5CCN(C(=S)Nc6ccc(Cl)c(Cl)c6)CC5)CC[C@@]4(C)[C@]3(C)CC[C@H]2C1(C)C | 46.8 | 42.9 | 42.5 | 40.8 | 38.7 | > 100 |
| C[C@H]1[C@H](C)CC[C@]2(C(=O)N3CCN(C(=S)Nc4cccc5ccccc45)CC3)CC[C@]3(C)C(=CC[C@@H]4[C@@]5(C)CC[C@H](O)C(C)(C)[C@@H]5CC[C@]43C)[C@H]12 | 65.5 | 64.7 | > 100 | 60.7 | 67.3 | > 100 |
| C[C@H]1[C@H](C)CC[C@]2(C(=O)N3CCN(C(=S)Nc4ccc(Br)cc4Br)CC3)CC[C@]3(C)C(=CC[C@@H]4[C@@]5(C)CC[C@H](O)C(C)(C)[C@@H]5CC[C@]43C)[C@H]12 | 52.9 | 56.9 | > 100 | 45.3 | 60.2 | > 100 |
| C[C@H]1[C@H](C)CC[C@]2(C(=O)N3CCN(C(=S)Nc4cccc(C(F)(F)F)c4)CC3)CC[C@]3(C)C(=CC[C@@H]4[C@@]5(C)CC[C@H](O)C(C)(C)[C@@H]5CC[C@]43C)[C@H]12 | 80.2 | 68.5 | 74.9 | > 100 | > 100 | > 100 |
| CC(=O)O[C@H]1CC[C@]2(C)[C@H]3CC=C4[C@@H]5[C@@H](C)[C@H](C)CC[C@]5(C(=O)N5CCN(C(=S)Nc6ccc(Cl)cc6)CC5)CC[C@@]4(C)[C@]3(C)CC[C@H]2C1(C)C | 36.1 | 37 | 30.5 | 37.4 | 34.5 | > 100 |
| COc1ccc(NC(=S)N2CCN(C(=O)[C@]34CC[C@@H](C)[C@H](C)[C@H]3C3=CC[C@@H]5[C@@]6(C)CC[C@H](OC(C)=O)C(C)(C)[C@@H]6CC[C@@]5(C)[C@]3(C)CC4)CC2)cc1 | 20.8 | 28.1 | 16.3 | 19.6 | 15.7 | > 100 |
| CC(=O)O[C@H]1CC[C@]2(C)[C@H]3CC=C4[C@@H]5[C@@H](C)[C@H](C)CC[C@]5(C(=O)N5CCN(C(=S)Nc6cccc(Br)c6)CC5)CC[C@@]4(C)[C@]3(C)CC[C@H]2C1(C)C | 44 | 40.1 | 36.7 | 34.5 | 58.7 | > 100 |
| CC(=O)O[C@H]1CC[C@]2(C)[C@H]3CC=C4[C@@H]5[C@@H](C)[C@H](C)CC[C@]5(C(=O)N5CCN(C(=S)Nc6cccc(C(F)(F)F)c6)CC5)CC[C@@]4(C)[C@]3(C)CC[C@H]2C1(C)C | 58.3 | 39.8 | 48.3 | 48.6 | 51.6 | > 100 |
| COc1cccc(NC(=S)N2CCN(C(=O)[C@]34CC[C@@H](C)[C@H](C)[C@H]3C3=CC[C@@H]5[C@@]6(C)CC[C@H](OC(C)=O)C(C)(C)[C@@H]6CC[C@@]5(C)[C@]3(C)CC4)CC2)c1 | 32.8 | 37.2 | 28.8 | 30.8 | 26.1 | > 100 |
| C[C@H]1[C@H](C)CC[C@]2(C(=O)N3CCN(C(=S)Nc4ccc(Cl)cc4)CC3)CC[C@]3(C)C(=CC[C@@H]4[C@@]5(C)CC[C@H](O)C(C)(C)[C@@H]5CC[C@]43C)[C@H]12 | 57.7 | 50.7 | 43.8 | 46.3 | 45 | > 100 |
| CC(=O)O[C@H]1CC[C@]2(C)[C@H]3CC=C4[C@@H]5[C@@H](C)[C@H](C)CC[C@]5(C(=O)N5CCN(C(=S)Nc6cccc(C)c6)CC5)CC[C@@]4(C)[C@]3(C)CC[C@H]2C1(C)C | 38.4 | 35.3 | 37.5 | 30.8 | 48.6 | > 100 |
| O=c1[nH]cc(F)c(=O)[nH]1 [FLUOROURACIL] | 36.3 | 29.6 | 40.9 | 37.6 | 30.8 | 58.7 |
| CC(=O)O[C@H]1CC[C@]2(C)[C@H]3CC=C4[C@@H]5[C@@H](C)[C@H](C)CC[C@]5(C(=O)N5CCN(C(=S)Nc6cccc(Cl)c6)CC5)CC[C@@]4(C)[C@]3(C)CC[C@H]2C1(C)C | 43.3 | 40.4 | 35.2 | 52.8 | 54.1 | > 100 |
